Experiment [1] deals with Staphylococcus aureus. The experiment is described as follows: Antibacterial activity against Staphylococcus aureus at […] after 24 hrs by agar diffusion method. The format is functional. The procedure, abridged: (§1)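 Single-concentration antibacterial screen at 100 μg/50 μL per test against the standard bacterial strains.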
For orientation: In agar diffusion tests the substance spreads into inoculated agar from a disc or well.

Experiment [2] concerns Pseudomonas aeruginosa. The experiment is described as follows: Antibacterial activity against Pseudomonas aeruginosa at 100 ug/[…] after 24 hrs by agar diffusion method. The format is functional. A digest of the protocol:
as §1

Experiment [3] has as its system Escherichia coli. The experiment is described as follows: Antibacterial activity against Escherichia coli at […] after 24 hrs by agar diffusion method. The format is functional. The procedure, abridged:
as §1

Experiment [4] has as its system Bacillus subtilis. The experiment is described as follows: Antibacterial activity against Bacillus subtilis at […] after 24 hrs by agar diffusion method. Format: functional. A digest of the protocol:
as §1

Experiment [5] concerns MCF7. The experiment is described as follows: Cytotoxicity against estrogen receptor-positive human MCF7 cells assessed as inhibition of cell proliferation at 1 ug/ml after 24 hrs by MTT assay. The note with it: MCF7, 24 h. The format is functional. A digest of the protocol:
(§2)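 MTT assay on MCF-7 human breast cancer cells, Taxol as reference; percentage inhibition of cell proliferation read at graded concentrations from 0.1 to 50 μg/mL (typically five or six levels per compound); IC50 in μg/mL derived from the inhibition series.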

The test system of experiment [6] is MCF7. Description: Cytotoxicity against estrogen receptor-positive human MCF7 cells assessed as inhibition of cell proliferation at 10 ug/ml after 24 hrs by MTT assay. The format is functional. Conditions: MCF7, 24 h. A digest of the protocol:
as §2

For experiment [7], the system named is MCF7. Description: Cytotoxicity against estrogen receptor-positive human MCF7 cells assessed as inhibition of cell proliferation at 50 ug/ml after 24 hrs by MTT assay. The format is functional. The note with it: MCF7, 24 h. The procedure, abridged: as §2
Experiment [8] concerns MCF7. The experiment is described as follows: Cytotoxicity against estrogen receptor-positive human MCF7 cells assessed as inhibition of cell proliferation at 25 ug/ml after 24 hrs by MTT assay. The note with it: MCF7, 24 h. The format is functional. The procedure, abridged:
as §2
In general terms: Formazan colour is commonly taken as a measure of viable cells.

Experiment [9] deals with MCF7. The experiment is described as follows: Cytotoxicity against estrogen receptor-positive human MCF7 cells assessed as inhibition of cell proliferation at 5 ug/ml after 24 hrs by MTT assay. The format is functional. Conditions: MCF7, 24 h. The procedure, abridged:
as §2

Experiment [10] has as its system Rattus norvegicus. Description: Antiinflammatory activity in Wistar rat assessed as protection against carrageenan-induced paw edema at 100 mg/kg, po administered 1 hr before carrageenan challenge measured after 4 hrs. The format is functional.
Experiment [11] concerns Rattus norvegicus. Description: Antiinflammatory activity in Wistar rat assessed as protection against carrageenan-induced paw edema at 100 mg/kg, po administered 1 hr before carrageenan challenge measured after 30 mins. Format: functional. For orientation: Carrageenan injected into the paw causes an acute inflammation.
Experiment [12] concerns Staphylococcus aureus. Description: Antibacterial activity against Staphylococcus aureus after 18 to 24 hrs by broth microdilution method. Format: functional.
The subject of experiment [13] is Rattus norvegicus. The experiment is described as follows: Antiinflammatory activity in Wistar rat assessed as protection against carrageenan-induced paw edema at 100 mg/kg, po administered 1 hr before carrageenan challenge measured after 3 hrs. The format is functional.
For experiment [14], the system named is MCF7. The experiment is described as follows: Cytotoxicity against estrogen receptor-positive human MCF7 cells assessed as inhibition of cell proliferation after 24 hrs by MTT assay. The format is functional, cell-based. A digest of the protocol:
as §2

Experiment [15] relates to Pseudomonas aeruginosa. Description: Antibacterial activity against Pseudomonas aeruginosa after 18 to 24 hrs by broth microdilution method. The format is functional.
Experiment [16] has as its system Rattus norvegicus. The experiment is described as follows: Antiinflammatory activity in Wistar rat assessed as protection against carrageenan-induced paw edema at 100 mg/kg, po administered 1 hr before carrageenan challenge measured after 2 hrs. Format: functional.
Experiment [17] deals with Bacillus subtilis. The experiment is described as follows: Antibacterial activity against Bacillus subtilis after 18 to 24 hrs by broth microdilution method. Format: functional.
Experiment [18] concerns Escherichia coli. The experiment is described as follows: Antibacterial activity against Escherichia coli after 18 to 24 hrs by broth microdilution method. Format: functional.
The test system of experiment [19] is Rattus norvegicus. The experiment is described as follows: Antiinflammatory activity in Wistar rat assessed as protection against carrageenan-induced paw edema at 100 mg/kg, po administered 1 hr before carrageenan challenge measured after 1 hr. The format is functional.

≈ marks a conversion by molar mass, not a printed value.

In general, inhibition refers to the share of the control response that was lost under treatment. As a reminder, the MIC is the smallest concentration in the dilution series that meets the test's criterion for growth inhibition. Higher therefore signals weaker potency. One may read the IC50 as the concentration that gives 50% inhibition.

Take `Cc1[nH]nc2c1C1(C(C#N)=C(N)O2)c2ccccc2-c2ccccc21`: the “inhibition zone (IZ)” value with Staphylococcus aureus [1] was found to be 10 mm; in the experiment on Pseudomonas aeruginosa [2], 17 mm; with Escherichia coli [3], 10 mm; in the experiment with Bacillus subtilis [4], 10 mm.
Turning to `Cc1[nH]nc2c1C(c1ccc(C3C(C#N)=C(N)Oc4n[nH]c(C)c43)cc1)C(C#N)=C(N)O2` (stereo not given), the inhibition at 1 µg/mL in the experiment with MCF7 [5] worked out at 11.4%. In addition, the inhibition at 10 µg/mL in the experiment with MCF7 [6] amounted to 24.4%. Besides, in the experiment on MCF7 [7], the inhibition at 50 µg/mL was 26.7%. In addition, in the experiment with MCF7 [8], the inhibition at 25 µg/mL came out at 24.8%. Besides, the inhibition at 5 µg/mL with MCF7 [9] turned out to be 23.4%.
With `Cc1nn(-c2ccccc2)c2c1C(c1ccc(O)cc1)C(C#N)=C(N)O2` (stereo not given), the Activity is recorded as 50.5% in the experiment with Rattus norvegicus [10]; 11.7% in the experiment with Rattus norvegicus [11]; 56.9% in the experiment on Rattus norvegicus [13]; 43.8% with Rattus norvegicus [16]; 30.5% in the experiment on Rattus norvegicus [19]. Moreover, the “inhibition zone (IZ)” value is 15 mm in the experiment on Staphylococcus aureus [1], 15 mm with Pseudomonas aeruginosa [2], 16 mm with Escherichia coli [3] and 17 mm in the experiment on Bacillus subtilis [4]. For the same molecule, the minimal inhibitory concentration (MIC) in the experiment with Staphylococcus aureus [12] worked out at 6.25 µg/mL (≈ 18.1 µM); with Pseudomonas aeruginosa [15], 3.12 µg/mL (≈ 9.07 µM); against Bacillus subtilis [17], 6.25 µg/mL (≈ 18.1 µM); in the experiment with Escherichia coli [18], 12.5 µg/mL (≈ 36.3 µM). Besides, the half-inhibitory concentration (IC50) in the experiment on MCF7 [14] (Homo sapiens, MCF7, 24 h, read-out: IC50) was found to be 47.5 µg/mL. Moreover, the inhibition at 1 µg/mL in the experiment with MCF7 [5] stood at 2.1%. Further, the inhibition at 10 µg/mL in the experiment on MCF7 [6] is 22.9%. In the experiment on MCF7 [7], the inhibition at 50 µg/mL was 50.2%. Besides, the inhibition at 25 µg/mL in the experiment with MCF7 [8] stood at 30.8%. Also, the inhibition at 5 µg/mL in the experiment with MCF7 [9] is 5.96%.
Turning to `Cc1nn(-c2ccccc2)c2c1C(c1cccc(Oc3ccccc3)c1)C(C#N)=C(N)O2` (stereo not given), the “inhibition zone (IZ)” value in the experiment on Staphylococcus aureus [1] is on record as 15 mm; in the experiment on Escherichia coli [3] it was 18 mm. Besides, the MIC in the experiment on Staphylococcus aureus [12] is 3.12 µg/mL (≈ 7.43 µM); in the experiment with Pseudomonas aeruginosa [15], 3.12 µg/mL (≈ 7.43 µM); with Bacillus subtilis [17] it was 6.25 µg/mL (≈ 14.9 µM); with Escherichia coli [18], 6.25 µg/mL (≈ 14.9 µM).
For `Cc1nn(-c2ccccc2)c2c1C(c1cccc(Oc3nc(Cl)c(Cl)cc3Cl)c1)C(C#N)=C(N)O2` (stereo not given), the “inhibition zone (IZ)” value with Staphylococcus aureus [1] was found to be 16 mm; with Pseudomonas aeruginosa [2] it was 16 mm; in the experiment with Escherichia coli [3] it was 14 mm; in the experiment on Bacillus subtilis [4] it was 15 mm. The MIC with Staphylococcus aureus [12] amounted to 6.25 µg/mL (≈ 11.9 µM); with Pseudomonas aeruginosa [15] it was 6.25 µg/mL (≈ 11.9 µM); against Bacillus subtilis [17], 6.25 µg/mL (≈ 11.9 µM); in the experiment on Escherichia coli [18] it was 12.5 µg/mL (≈ 23.8 µM).
Regarding `Cc1nn(-c2ccccc2)c2c1C1(C(C#N)=C(N)O2)c2ccccc2-c2ccccc21`, the Activity in the experiment with Rattus norvegicus [10] is reported as 56.6%; in the experiment with Rattus norvegicus [11], 23.5%; with Rattus norvegicus [13] it was 65.5%; in the experiment on Rattus norvegicus [16] it was 45.2%; in the experiment on Rattus norvegicus [19], 30.5%. The “inhibition zone (IZ)” value is 12 mm in the experiment with Staphylococcus aureus [1], 16 mm in the experiment with Pseudomonas aeruginosa [2], 13 mm in the experiment with Escherichia coli [3] and 11 mm in the experiment with Bacillus subtilis [4].
On to `O=C(O)c1cn(C2CC2)c2cc(N3CCNCC3)c(F)cc2c1=O` [CIPROFLOXACIN], for which the MIC in the experiment on Staphylococcus aureus [12], against Pseudomonas aeruginosa [15] and against Bacillus subtilis [17] was 1.56 µg/mL (≈ 4.71 µM) each time.
`CC(C)Cc1ccc(C(C)C(=O)O)cc1` (stereo not given) [IBUPROFEN]: the Activity with Rattus norvegicus [10] stood at 64.4%; with Rattus norvegicus [11] it was 38%; in the experiment on Rattus norvegicus [13], 72.3%; in the experiment with Rattus norvegicus [16] it was 52.7%; in the experiment on Rattus norvegicus [19], 41.6%.
As to `CC(=O)O[C@H]1C(=O)[C@@]2(C)[C@H]([C@H](OC(=O)c3ccccc3)[C@]3(O)C[C@H](OC(=O)[C@H](O)[C@@H](NC(=O)c4ccccc4)c4ccccc4)C(C)=C1C3(C)C)[C@]1(OC(C)=O)CO[C@@H]1C[C@@H]2O` [PACLITAXEL], the IC50 with MCF7 [14] (mcf7) stood at 15 nM.

The values are drawn from ChEMBL document CHEMBL2062449, “Eco-friendly synthesis and biological evaluation of substituted pyrano[2,3-c]pyrazoles” (Bioorg Med Chem Lett, 2012).
